These results are taken from ChEMBL document CHEMBL1153954, “Promiscuous aggregate-based inhibitors promote enzyme unfolding” (J Med Chem, 2009).

SMILES strings stand for the structures.

The target in experiment [1] is AmpC (Escherichia coli) (UniProt Q83TT7). Briefly: Aggregation based inhibition of Escherichia coli AmpC assessed as increase in deuteration of AmpC peptide fragment spanning 291-322 amino acid sequence after 10 mins by hydrogen-deuterium exchange mass spectrometry relative to control. The method, boiled down: (§1)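 AmpC β-lactamase diluted from a 215 μM stock (50 mM KPi, pH 7.0) into deuterated 50 mM MOPS in D2O, pH 7.0. Final enzyme was 0.16 μM with 100 μM aggregator (0.5% DMSO) or 16 μM without. Aggregate samples were centrifuged 16000g for 5 min and the pellet kept. Triton X-100 was added to release enzyme. Samples were quenched with ice-cold 0.1% TFA pH 2.5, digested on immobilized pepsin 5 min on ice, then analysed by chilled fast-gradient LC-MS. Deuterium uptake is centroid mass shift versus the undeuterated control, not corrected for back exchange. Ratio is inhibited over uninhibited, from three replicates.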

Experiment [2] shares this target. Briefly: Aggregation based inhibition of Escherichia coli AmpC assessed as increase in deuteration of AmpC peptide fragment spanning 323-332 amino acid sequence after 10 mins by hydrogen-deuterium exchange mass spectrometry relative to control. The method, boiled down: as §1
The target is the same in experiment [3]. Briefly: Aggregation based inhibition of Escherichia coli AmpC assessed as increase in deuteration of AmpC peptide fragment spanning 336-350 amino acid sequence after 10 mins by hydrogen-deuterium exchange mass spectrometry relative to control. A digest of the protocol: as §1
Experiment [4] shares this target. The experiment can be described thus: Aggregation based inhibition of Escherichia coli AmpC assessed as increase in deuteration of AmpC peptide fragment spanning 8-18 amino acid sequence after 1 hr by hydrogen-deuterium exchange mass spectrometry relative to control. A digest of the protocol:
as §1

Experiment [5] shares this target. Briefly: Aggregation based inhibition of Escherichia coli AmpC assessed as increase in deuteration of AmpC peptide fragment spanning 42-56 amino acid sequence after 1 hr by hydrogen-deuterium exchange mass spectrometry relative to control. The method, boiled down: as §1
The target is the same in experiment [6]. The experiment can be described thus: Aggregation based inhibition of Escherichia coli AmpC assessed as increase in deuteration of AmpC peptide fragment spanning 105-128 amino acid sequence after 1 hr by hydrogen-deuterium exchange mass spectrometry relative to control. A digest of the protocol:
as §1

The target is the same in experiment [7]. The experiment can be described thus: Aggregation based inhibition of Escherichia coli AmpC assessed as increase in deuteration of AmpC peptide fragment spanning 109-128 amino acid sequence after 1 hr by hydrogen-deuterium exchange mass spectrometry relative to control. The method, boiled down: as §1
Experiment [8] shares this target. The experiment can be described thus: Aggregation based inhibition of Escherichia coli AmpC assessed as increase in deuteration of AmpC peptide fragment spanning 132-146 amino acid sequence after 1 hr by hydrogen-deuterium exchange mass spectrometry relative to control. A digest of the protocol: as §1
Experiment [9] shares this target. The experiment can be described thus: Aggregation based inhibition of Escherichia coli AmpC assessed as increase in deuteration of AmpC peptide fragment spanning 271-289 amino acid sequence after 1 hr by hydrogen-deuterium exchange mass spectrometry relative to control. A digest of the protocol:
as §1

The target is the same in experiment [10]. The experiment can be described thus: Aggregation based inhibition of Escherichia coli AmpC assessed as increase in deuteration of AmpC peptide fragment spanning 291-322 amino acid sequence after 1 hr by hydrogen-deuterium exchange mass spectrometry relative to control. A digest of the protocol:
as §1

Experiment [11] has the same target. Briefly: Aggregation based inhibition of Escherichia coli AmpC assessed as increase in deuteration of AmpC peptide fragment spanning 323-332 amino acid sequence after 1 hr by hydrogen-deuterium exchange mass spectrometry relative to control. A digest of the protocol: as §1
Experiment [12] has the same target. The experiment can be described thus: Aggregation based inhibition of Escherichia coli AmpC assessed as increase in deuteration of AmpC peptide fragment spanning 336-350 amino acid sequence after 1 hr by hydrogen-deuterium exchange mass spectrometry relative to control. The method, boiled down:
as §1

For experiment [13] the target is unchanged. Briefly: Aggregation based inhibition of Escherichia coli AmpC assessed as increase in deuteration of AmpC peptide fragment spanning 8-18 amino acid sequence after 8 hrs by hydrogen-deuterium exchange mass spectrometry relative to control. A digest of the protocol: as §1
Experiment [14] has the same target. The experiment can be described thus: Aggregation based inhibition of Escherichia coli AmpC assessed as increase in deuteration of AmpC peptide fragment spanning 42-56 amino acid sequence after 8 hrs by hydrogen-deuterium exchange mass spectrometry relative to control. The method, boiled down: as §1
Experiment [15] shares this target. Briefly: Aggregation based inhibition of Escherichia coli AmpC assessed as increase in deuteration of AmpC peptide fragment spanning 105-128 amino acid sequence after 8 hrs by hydrogen-deuterium exchange mass spectrometry relative to control. The method, boiled down: as §1
The target is the same in experiment [16]. The experiment can be described thus: Aggregation based inhibition of Escherichia coli AmpC assessed as increase in deuteration of AmpC peptide fragment spanning 109-128 amino acid sequence after 8 hrs by hydrogen-deuterium exchange mass spectrometry relative to control. A digest of the protocol:
as §1

The target is the same in experiment [17]. The experiment can be described thus: Aggregation based inhibition of Escherichia coli AmpC assessed as increase in deuteration of AmpC peptide fragment spanning 132-146 amino acid sequence after 8 hrs by hydrogen-deuterium exchange mass spectrometry relative to control. The method, boiled down: as §1
Experiment [18] shares this target. The experiment can be described thus: Aggregation based inhibition of Escherichia coli AmpC assessed as increase in deuteration of AmpC peptide fragment spanning 243-250 amino acid sequence after 8 hrs by hydrogen-deuterium exchange mass spectrometry relative to control. A digest of the protocol: as §1
Experiment [19] shares this target. Briefly: Aggregation based inhibition of Escherichia coli AmpC assessed as increase in deuteration of AmpC peptide fragment spanning 271-289 amino acid sequence after 8 hrs by hydrogen-deuterium exchange mass spectrometry relative to control. A digest of the protocol: as §1
For experiment [20] the target is unchanged. The experiment can be described thus: Aggregation based inhibition of Escherichia coli AmpC assessed as increase in deuteration of AmpC peptide fragment spanning 291-322 amino acid sequence after 8 hrs by hydrogen-deuterium exchange mass spectrometry relative to control. The method, boiled down:
as §1

AmpC (Escherichia coli), sequence (Q83TT7 as listed by the source): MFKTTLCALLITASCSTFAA

On to `CC(=O)c1c(O)c(C)c(O)c(Cc2c(O)c3c(c(C(=O)/C=C/c4ccccc4)c2O)OC(C)(C)C=C3)c1O`, for which the fold change (FC) worked out at 1.6 at AmpC (Escherichia coli) [1]; 1.3 on AmpC (Escherichia coli) [2]; 1.7 at AmpC (Escherichia coli) [3]; 2.3 on AmpC (Escherichia coli) [4]; 2.7 on AmpC (Escherichia coli) [5]; 2.6 at AmpC (Escherichia coli) [6]. The fold change (FC) on AmpC (Escherichia coli) [7] came to 2.5; at AmpC (Escherichia coli) [8], 4.2; on AmpC (Escherichia coli) [9], 2.6; at AmpC (Escherichia coli) [10], 2.5; on AmpC (Escherichia coli) [11], 3; at AmpC (Escherichia coli) [12] it was 3.7. The fold change (FC) is 2.5 on AmpC (Escherichia coli) [13]; 1.8 on AmpC (Escherichia coli) [14]; 1.8 on AmpC (Escherichia coli) [15]; 1.6 on AmpC (Escherichia coli) [16]; 3.4 at AmpC (Escherichia coli) [17]; 1.7 at AmpC (Escherichia coli) [18]. Moreover, the fold change (FC) on AmpC (Escherichia coli) [19] stood at 1.4; at AmpC (Escherichia coli) [20] it was 1.8.
